A word on the IC50: it is the point on the concentration scale where inhibition reaches its midpoint. A low value points to inhibition by little substance.

This passage reports IC50 results from ChEMBL document CHEMBL1134558, “Discovery of estrogen sulfotransferase inhibitors from a purine library screen” (J Med Chem, 2001).

The test deals with T1, Sulfotransferase 1E1 (Mus musculus, UniProt P49891).
T1 sequence (P49891 whole entry): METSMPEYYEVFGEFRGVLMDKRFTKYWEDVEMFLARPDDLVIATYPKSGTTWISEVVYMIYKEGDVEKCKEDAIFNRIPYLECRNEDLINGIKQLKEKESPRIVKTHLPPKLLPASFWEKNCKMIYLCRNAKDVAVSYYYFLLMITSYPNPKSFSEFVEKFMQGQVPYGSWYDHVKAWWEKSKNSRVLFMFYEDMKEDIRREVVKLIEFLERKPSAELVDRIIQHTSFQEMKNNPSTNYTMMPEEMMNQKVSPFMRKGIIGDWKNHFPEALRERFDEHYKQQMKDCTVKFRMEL
The test is described as follows: Inhibition of estrogen sulfotransferase (EST) in TLC radiolabel transfer assay. The procedure, abridged: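 Murine EST expressed and purified as an N-terminal GST fusion. Transfer of ³⁵S-sulfate from ³⁵S-PAPS to estrone acceptor; extent of reaction measured by TLC separation and phosphorimaging. IC50 values taken from this radiolabel transfer assay. In the screen each compound was tested at 100 μM, with >70% inhibition scored as a hit.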
Regarding `Cn1cnc2c(N(CCO)CCO)nc(NCC(N)=O)nc21`, the IC50 was greater than 200 µM.

`Cn1cnc2c(NCc3cc(Cl)cc(Cl)c3)nc(NCC(N)=O)nc21` showed a 50% inhibitory concentration (IC50) of 60 µM.

In turn, `Cn1cnc2c(NCc3ccccc3N)nc(NCC(N)=O)nc21` returned an IC50 of 30 µM.

Take `COc1ccc(CNc2nc(NCc3ccccc3)nc3c2ncn3CCO)cc1`: the half-maximal inhibitory concentration (IC50) worked out at 30 µM.

`COc1ccc(CNc2nc(N3CCCCCC3)nc3c2ncn3C(C)C)cc1` came in with an IC50 of 0.5 µM.

`CC(C)n1cnc2c(NCc3ccc(N)cc3)nc(NCCCCC(=O)C3CSC(=O)N3)nc21` (configuration not stated) returned an IC50 of 72 µM.

As for `Cn1cnc2c(NCc3ccc(Cl)cc3)nc(NCC(N)=O)nc21`, the IC50 turned out to be 35 µM.

`COc1ccc(CNc2nc(N3CCN(C)CC3)nc3c2ncn3C(C)C)cc1`: it took 80 µM to reach half-maximal inhibition (IC50).

As to `Cn1cnc2c(N(CCO)CCNCCO)nc(NCC(N)=O)nc21`, the half-inhibitory concentration (IC50) amounted to 100 µM.

The compound `CC(O)CNc1nc(NCC(N)=O)nc2c1ncn2C` (configuration not stated) displayed an IC50 of 60 µM.

In turn, `COc1ccc(CNc2nc(N[C@H](CO)CC(C)C)nc3c2ncn3C(C)C)cc1` yielded an IC50 of 60 µM.

`O=[N+]([O-])c1ccc(CNc2nc(NCC3CCCCC3)c3ncn(CCO)c3n2)cc1` had an IC50 greater than 200 µM.
